From ChEMBL document CHEMBL4842354, “Synthesis, structure-activity relationships, cocrystallization and cellular characterization of novel smHDAC8 inhibitors for the treatment of schistosomiasis” (Eur J Med Chem, 2021)

Assays:
[1] = target: T1, Protein deacetylase HDAC6 (Homo sapiens, UniProt Q9UBN7); test: Inhibition of recombinant human HDAC6 using ZMAL as substrate incubated for 90 mins by fluorescence based micro plate assay
T1 sequence (Q9UBN7 whole entry): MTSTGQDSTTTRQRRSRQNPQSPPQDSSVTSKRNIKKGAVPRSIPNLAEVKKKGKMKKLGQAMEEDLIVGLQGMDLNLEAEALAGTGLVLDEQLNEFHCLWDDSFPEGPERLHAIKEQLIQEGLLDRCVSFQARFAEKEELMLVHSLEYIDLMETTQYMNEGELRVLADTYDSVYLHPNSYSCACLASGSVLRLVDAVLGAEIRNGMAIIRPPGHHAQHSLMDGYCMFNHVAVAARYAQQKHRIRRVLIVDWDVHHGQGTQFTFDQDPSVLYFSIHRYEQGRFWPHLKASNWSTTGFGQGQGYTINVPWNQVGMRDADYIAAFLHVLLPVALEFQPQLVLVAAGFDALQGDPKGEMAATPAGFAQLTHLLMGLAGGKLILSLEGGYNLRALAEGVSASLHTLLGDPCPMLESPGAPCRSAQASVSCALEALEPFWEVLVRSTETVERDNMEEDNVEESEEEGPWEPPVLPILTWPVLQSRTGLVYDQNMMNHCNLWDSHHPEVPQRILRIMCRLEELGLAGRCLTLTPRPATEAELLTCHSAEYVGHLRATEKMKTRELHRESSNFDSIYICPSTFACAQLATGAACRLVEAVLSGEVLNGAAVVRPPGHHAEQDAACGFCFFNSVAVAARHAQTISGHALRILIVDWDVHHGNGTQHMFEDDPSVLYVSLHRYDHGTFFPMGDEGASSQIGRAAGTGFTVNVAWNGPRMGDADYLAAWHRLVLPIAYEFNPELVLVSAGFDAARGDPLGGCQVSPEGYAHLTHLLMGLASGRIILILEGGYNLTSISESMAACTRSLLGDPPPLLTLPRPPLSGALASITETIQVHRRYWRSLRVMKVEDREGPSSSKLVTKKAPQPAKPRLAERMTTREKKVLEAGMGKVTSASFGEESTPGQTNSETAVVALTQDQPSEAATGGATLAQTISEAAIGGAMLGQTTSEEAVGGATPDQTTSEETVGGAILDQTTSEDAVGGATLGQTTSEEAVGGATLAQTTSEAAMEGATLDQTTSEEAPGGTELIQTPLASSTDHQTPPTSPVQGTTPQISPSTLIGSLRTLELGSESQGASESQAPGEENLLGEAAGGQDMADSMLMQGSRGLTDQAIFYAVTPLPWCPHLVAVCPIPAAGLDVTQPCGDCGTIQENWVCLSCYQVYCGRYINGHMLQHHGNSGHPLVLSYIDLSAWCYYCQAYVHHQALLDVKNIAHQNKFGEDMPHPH

Schistosoma mansoni [2] = test: Antischistosomal activity against Schistosoma mansoni schistosomula at 20 uM incubated for 48 hrs by Alamar Blue assay; format: functional
In short: (§1)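 S. mansoni newly transformed schistosomula from mechanically transformed cercariae, 100 NTS/well in Medium 199 with 10% FCS, penicillin, streptomycin and rifampicin. Pre-cultured 3 h at 37°C, 5% CO2. Compounds from 20 mM DMSO stocks, final 10 or 20 μM. Alamar Blue added after 48 h exposure, then 24 h more. Resorufin read at Ex 530/Em 590 nm. Live and ethanol-killed larvae as controls; triplicate wells, two biological replicates.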

[3] = target: T2, Histone deacetylase 8 (Homo sapiens) (UniProt Q9BY41); test: Inhibition of human recombinant HDAC8 at 1 uM using H2N-Arg-His-Lys(Ac)-Lys(Ac)-AMC as substrate after 90 mins by fluorescence based micro plate assay
T2 sequence (whole entry): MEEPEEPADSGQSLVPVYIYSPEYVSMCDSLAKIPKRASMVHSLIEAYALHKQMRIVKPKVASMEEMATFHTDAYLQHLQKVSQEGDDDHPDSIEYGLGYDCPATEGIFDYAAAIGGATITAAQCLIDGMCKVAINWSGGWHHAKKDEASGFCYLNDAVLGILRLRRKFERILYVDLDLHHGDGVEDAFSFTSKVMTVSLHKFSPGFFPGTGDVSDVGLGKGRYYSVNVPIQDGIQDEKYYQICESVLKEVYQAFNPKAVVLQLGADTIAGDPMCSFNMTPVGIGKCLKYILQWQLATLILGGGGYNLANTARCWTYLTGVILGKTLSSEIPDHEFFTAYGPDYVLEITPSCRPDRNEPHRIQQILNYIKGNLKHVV
In short: (§2)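 Recombinant smHDAC8 or hHDAC8 (Romier lab) run to Fluor de Lys HDAC8 kit protocol. Substrate H2N-Arg-His-Lys(Ac)-Lys(Ac)-AMC at 50 μM with increasing inhibitor concentrations, 90 min at 37°C. Stop solution holding inhibitor plus trypsin, then 20 min at 37°C to release AMC. Fluorescence read at Ex 355/Em 460 nm.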

Schistosoma mansoni [4] = test: Antischistosomal activity against Schistosoma mansoni schistosomula at 10 uM incubated for 48 hrs by Alamar Blue assay; format: functional; in short: as §1
Histone deacetylase 1 [5] = target: T3, Histone deacetylase 1 (Homo sapiens, UniProt Q13547); test: Inhibition of recombinant human HDAC1 using ZMAL as substrate incubated for 90 mins by fluorescence based micro plate assay
T3 sequence (Q13547 whole entry): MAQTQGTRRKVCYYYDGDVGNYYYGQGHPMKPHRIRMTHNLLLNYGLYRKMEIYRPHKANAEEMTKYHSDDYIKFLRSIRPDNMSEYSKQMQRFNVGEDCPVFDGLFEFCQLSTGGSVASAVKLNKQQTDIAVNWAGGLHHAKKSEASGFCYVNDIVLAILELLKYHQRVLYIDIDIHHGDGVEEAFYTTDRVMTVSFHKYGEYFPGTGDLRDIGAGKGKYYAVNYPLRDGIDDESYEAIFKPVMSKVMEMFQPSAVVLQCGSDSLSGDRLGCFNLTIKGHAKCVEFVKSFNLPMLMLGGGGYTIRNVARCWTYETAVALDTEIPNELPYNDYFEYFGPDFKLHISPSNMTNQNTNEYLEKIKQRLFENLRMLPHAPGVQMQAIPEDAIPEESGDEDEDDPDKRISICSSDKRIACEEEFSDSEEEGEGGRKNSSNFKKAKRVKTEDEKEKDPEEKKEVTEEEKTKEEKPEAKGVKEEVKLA

HEK293 = test: Cytotoxicity against human HEK293 assessed as reduction in cell viability at 50 uM measured for 24 hrs by Alamar Blue assay; format: cell-based; details: hek293, 24 h
In short: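 HEK293 cells in DMEM with 10% FCS and 5 mM glutamine at 37°C, 5% CO2, seeded at 1.5×10^3 cells/well. Compounds added at 50 μM. AlamarBlue added after 24 h and incubated a further 21 h. Resorufin fluorescence read at Ex 530/Em 590 nm. Triplicates; daunorubicin positive control.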

Histone deacetylase 8 [6] = target: T4, Histone deacetylase 8 (Schistosoma mansoni, UniProt A5H660); test: Inhibition of Schistosoma mansoni HDAC8 using Fluor de Lys as substrate incubated for 90 mins by fluorescence method; in short: as §2
T4 sequence (A5H660 whole entry): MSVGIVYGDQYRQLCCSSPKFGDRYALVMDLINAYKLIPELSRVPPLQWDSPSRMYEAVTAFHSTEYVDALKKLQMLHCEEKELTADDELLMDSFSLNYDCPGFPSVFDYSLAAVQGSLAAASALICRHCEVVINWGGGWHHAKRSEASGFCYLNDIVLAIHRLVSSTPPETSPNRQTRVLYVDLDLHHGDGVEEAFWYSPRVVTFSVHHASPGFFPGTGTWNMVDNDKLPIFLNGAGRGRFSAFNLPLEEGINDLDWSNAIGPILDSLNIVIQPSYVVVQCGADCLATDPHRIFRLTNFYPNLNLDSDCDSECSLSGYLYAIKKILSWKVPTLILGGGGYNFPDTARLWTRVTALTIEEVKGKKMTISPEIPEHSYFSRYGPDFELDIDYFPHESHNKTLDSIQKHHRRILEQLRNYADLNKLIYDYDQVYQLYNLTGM

Histone deacetylase 8 [7] = target: T5, Histone deacetylase 8 (Homo sapiens, UniProt Q9BY41); test: Inhibition of human recombinant HDAC8 using H2N-Arg-His-Lys(Ac)-Lys(Ac)-AMC as substrate after 90 mins by fluorescence based micro plate assay
T5 sequence (Q9BY41 whole entry): T2 sequence (whole entry)

Schistosoma mansoni [8] = test: Antischistosomal activity against Schistosoma mansoni schistosomula incubated for 72 hrs by Alamar Blue assay; format: functional, organism-based
In short: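 Same schistosomula Alamar Blue assay (100 NTS/well, supplemented Medium 199, 37°C, 5% CO2) run over a range of concentrations. Alamar Blue added after 48 h drug exposure, fluorescence (Ex 530/Em 590 nm) read 24 h later, 72 h in culture in total. EC50 taken from the concentration-response.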

[9] = Solubility of the compound; format: physicochemical
[10] = target: T6, HDAC1 (histone deacetylase 1) (Homo sapiens, UniProt Q13547); test: (§3) Inhibition of recombinant human HDAC1 at 1 uM using ZMAL as substrate incubated for 90 mins by fluorescence based micro plate assay relative to control; details: recombinant human HDAC1, probe ZMAL
T6 sequence (Q13547 whole entry): as the sequence (Q13547 whole entry) above
In short: (§4)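 Recombinant human HDAC1 or HDAC6 incubated 90 min at 37°C with ZMAL (Z-(Ac)Lys-AMC, 10.5 μM) and inhibitor. Developed with buffer containing trypsin (1 mg/mL) and TSA (2.75 μM), 20 min at 37°C. Fluorescence read at Ex 390/Em 460 nm.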

[11] = target: T6, HDAC1 (histone deacetylase 1); test: Inhibition of recombinant human HDAC1 at 10 uM using ZMAL as substrate incubated for 90 mins by fluorescence based micro plate assay relative to control; details: recombinant human HDAC1, probe ZMAL; in short: as §4
Histone deacetylase 1 [12] = target: T3, Histone deacetylase 1; test: as §3; details: 1.5 h, 1 µM; in short: as §4
[13] = target: T7, HDAC6 (protein deacetylase HDAC6) (Homo sapiens, UniProt Q9UBN7); test: Inhibition of recombinant human HDAC6 at 1 uM using ZMAL as substrate incubated for 90 mins by fluorescence based micro plate assay relative to control; details: recombinant human HDAC6, probe ZMAL; in short: as §4
T7 sequence (Q9UBN7 whole entry): T1 sequence (Q9UBN7 whole entry)

[14] = target: T7, HDAC6 (protein deacetylase HDAC6); test: Inhibition of recombinant human HDAC6 at 10 uM using ZMAL as substrate incubated for 90 mins by fluorescence based micro plate assay relative to control; details: recombinant human HDAC6, probe ZMAL; in short: as §4
[15] = target: T7, HDAC6 (protein deacetylase HDAC6); test: Inhibition of recombinant human HDAC6 at 100 uM using ZMAL as substrate incubated for 90 mins by fluorescence based micro plate assay relative to control; details: recombinant human HDAC6, probe ZMAL; in short: as §4
[16] = target: T8, Histone deacetylase 8 (Schistosoma mansoni) (UniProt A5H660); test: Inhibition of Schistosoma mansoni HDAC8 at 0.5 uM using Fluor de Lys as substrate incubated for 90 mins by fluorescence method relative to control; in short: as §2
T8 sequence (whole entry): T4 sequence (A5H660 whole entry)

SMILES | IC50 [1] [nM] | Activity (Schistosoma mansoni [2]) [%] | inhibition [3] [%] | Activity (Schistosoma mansoni [4]) [%] | IC50 (Histone deacetylase 1 [5]) [nM] | Activity (HEK293) [%] | IC50 (Histone deacetylase 8 [6]) [nM] | IC50 (Histone deacetylase 8 [7]) [nM] | EC50 (Schistosoma mansoni [8]) [µM] | solubility [9] | inhibition at 1.5 h, 1 µM [10] [%] | inhibition at 1.5 h, 10 µM [11] [%] | inhibition (INH) (Histone deacetylase 1 [12]) | inhibition at 1.5 h, 1 µM [13] [%] | inhibition at 1.5 h, 10 µM [14] [%] | inhibition at 1.5 h, 100 µM [15] [%] | inhibition [16] [%]
COc1ccc(C(C)=O)cc1NC(=O)c1cc(C(=O)NO)ccc1OC | 20 | 66.2 | 71 | 78.2 | 360 | 66.2 | 150 | – | – | – | – | – | – | – | – | – | –
COc1ccc(C(=O)NO)cc1NC(=O)c1cccc2c1oc1ccccc12 | 290 | – | – | 2.2 | 18500 | 73 | 270 | 320 | 3.5 | Insoluble | – | – | – | – | – | – | –
O=C(NO)c1ccc(Cl)c(NC(=O)c2ccc(-c3ccccc3)cc2Cl)c1 | 2400 | 43.5 | – | 60.6 | – | 77 | 110 | 780 | – | – | 7 | 18 | – | – | – | – | –
COc1ccc(C(=O)NO)cc1NC(=O)c1ccc(-c2ccccc2)cc1Cl | – | 65.6 | – | 64 | – | 94.6 | 100 | 1100 | – | – | – | 16 | Not Active | 15 | 46 | – | –
COc1ccc(Cn2ccc3ccc(C(=O)NO)cc32)cc1 | – | 62.3 | – | 71 | – | 96.8 | – | – | – | – | – | – | – | – | – | 41 | –
O=C(NO)c1ccc(Cl)c(C(=O)Nc2ccc(Cl)cc2)c1 | – | 62.3 | – | 77.6 | – | 69.5 | – | – | – | – | 20 | – | – | 94 | – | – | –
CCOc1ccc(C(=O)NO)cc1NC(=O)c1ccc(OC)cc1 | – | 59.4 | – | 64.4 | – | 88.7 | – | – | – | – | – | – | – | – | – | – | 51
COc1ccc(C(=O)NO)cc1C(=O)Nc1cccc(Cl)c1 | – | 82.8 | – | 85.6 | – | 88.2 | 170 | 280 | – | – | 0 | – | – | 25 | – | – | –
COc1ccc(NC(=O)c2cc(C(=O)NO)ccc2OC)cc1 | – | 83.3 | – | 91 | – | 94.5 | 430 | 270 | – | – | 2 | – | – | 18 | – | – | –
CSc1ccc(C(=O)NO)cc1NC(=O)c1ccc(-c2ccccc2)cc1 | 1500 | 64.9 | – | 57.4 | 3880 | 82.3 | 100 | 220 | – | – | – | – | – | – | – | – | –
CCCOc1ccc(C(C)=O)cc1C(=O)Nc1cc(C(=O)NO)ccc1C | 20 | 34 | – | 45.2 | 360 | 68.8 | 110 | 140 | – | – | – | – | – | – | – | – | –
